These results are taken from ChEMBL document CHEMBL4017549, “Structural Basis of Inhibition of ERα-Coactivator Interaction by High-Affinity N-Terminus Isoaspartic Acid Tethered Helical Peptides” (J Med Chem, 2017).

Calls of active or inactive are those of the source. No cut-off for these calls is given here. Where only a bound is given, the exact number is not on record here.

The test system of data set [1] is MCF7. Nature of the data set: Cytotoxicity against human MCF7 cells assessed as reduction in cell viability at 1 uM after 24 hrs by MTT assay relative to control. The data set is classed as cell-based. The following applies: mcf7, 24 h. For orientation: Tetrazolium assays rely on reduction of a dye to a coloured formazan, in cell work by metabolically active cells.

The subject of data set [2] is MCF7. Nature of the data set: Cytotoxicity against human MCF7 cells assessed as reduction in cell viability after 24 hrs by MTT assay. The data set is classed as functional, cell-based. The essentials: (§1)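 MTT read-out. 5000−10000 cells/well seeded overnight in their own medium: MCF7 and MCF10A in DMEM with phenol red, 10% FBS, 37 °C, 5% CO2; T47D in RPMI1640 with insulin and 10% FBS; MDA-MB-231 in L-15, 10% FBS, no CO2. Serial peptide dilutions or DMSO for 20 h at 37 °C, then MTT 4 h more; formazan in DMSO, A570.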

The target in data set [3] is T1, Estrogen receptor (Homo sapiens) (UniProt P03372).
T1 sequence (whole entry): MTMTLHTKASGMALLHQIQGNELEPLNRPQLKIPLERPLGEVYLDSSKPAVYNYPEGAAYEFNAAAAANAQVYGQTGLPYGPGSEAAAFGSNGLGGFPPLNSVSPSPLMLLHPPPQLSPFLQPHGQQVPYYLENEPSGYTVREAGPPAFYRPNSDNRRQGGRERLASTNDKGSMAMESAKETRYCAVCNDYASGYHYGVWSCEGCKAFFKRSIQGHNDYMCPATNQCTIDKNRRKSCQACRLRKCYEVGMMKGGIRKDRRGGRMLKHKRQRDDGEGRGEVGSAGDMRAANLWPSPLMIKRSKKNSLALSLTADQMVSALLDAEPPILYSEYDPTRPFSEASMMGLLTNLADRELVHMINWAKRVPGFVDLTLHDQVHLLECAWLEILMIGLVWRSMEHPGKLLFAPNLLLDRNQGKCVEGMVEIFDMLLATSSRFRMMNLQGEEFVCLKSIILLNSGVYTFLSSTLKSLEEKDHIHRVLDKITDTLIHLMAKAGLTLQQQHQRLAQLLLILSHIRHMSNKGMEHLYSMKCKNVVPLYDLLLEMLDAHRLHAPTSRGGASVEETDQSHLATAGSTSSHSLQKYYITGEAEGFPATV
Nature of the data set: Inhibition of ERalpha in human MCF7 cells assessed as downregulation of 17beta-estradiol-mediated pS2 mRNA expression at 5 uM preincubated for 4 hrs followed by 17beta-estradiol addition measured after 16 hrs by quantitative RT-PCR analysis. The data set is classed as cell-based. Summed up: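 MCF-7 cells hormone-depleted 72 h in phenol red-free DMEM with 5% charcoal-treated serum, given peptides or DMSO for 4 h, then 100 nM 17β-estradiol or DMSO for 16 h. pS2 mRNA measured by quantitative RT-PCR, normalized to β-actin. Three independent experiments, mean ± SEM.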

The target of data set [4] is T1, Estrogen receptor (Homo sapiens). Nature of the data set: Inhibition of recombinant human GFP-fused ERalpha LBD (301 to 553 residues) expressed in human […] cells assessed as downregulation of 17beta-estradiol-induced transcription at 5 uM preincubated for 4 hrs followed by E2 addition measured after 20 hrs by dual luciferase reporter gene assay. The data set is classed as cell-based. Summed up:
(§2)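 U2OS cells in phenol red-free DMEM with 10% charcoal-stripped FBS, transfected 4 h with pEGFP-C1-ERα, 3XERE firefly luciferase reporter and pRL-TK Renilla plasmids. Peptides for 4 h, then 10 nM E2 or DMSO for 20 h. Lysates read by dual-luciferase; firefly normalized to Renilla, then to DMSO-treated control. SEM from more than two independent experiments.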
On the technique in general: In a reporter assay the amount or activity of a reporter protein is the signal.

In a further data set the test system is MCF-10A. Nature of the data set: Cytotoxicity against human MCF10A cells assessed as reduction in cell viability up to 40 uM after 24 hrs by MTT assay. The data set is classed as cell-based. Summed up:
as §1

In another data set the test system is T47D. Nature of the data set: Cytotoxicity against human T47D cells assessed as reduction in cell viability up to 40 uM after 24 hrs by MTT assay. The data set is classed as functional, cell-based. Summed up:
as §1

Data set [5] concerns the target T1, Estrogen receptor (Homo sapiens). Nature of the data set: Inhibition of recombinant human GFP-fused ERalpha LBD (301 to 553 residues) expressed in human […] cells assessed as downregulation of 17beta-estradiol-induced transcription at 5 uM preincubated for 4 hrs followed by E2 addition measured after 20 hrs in presence of tamoxifen by dual luciferase reporter gene assay. The data set is classed as cell-based. The essentials:
as §2

Data set [6] deals with MCF7. Nature of the data set: Cytotoxicity against human MCF7 cells assessed as cell viability at 20 uM after 24 hrs by MTT assay. The following applies: MCF7, 24 h, read-out: Activity. The data set is classed as functional.
The next data set has as its system MDA-MB-231. Nature of the data set: Cytotoxicity against human MDA-MB-231 cells assessed as reduction in cell viability up to 40 uM after 24 hrs by MTT assay. The data set is classed as functional, cell-based. Summed up: as §1
In data set [7] the test system is MCF7. Nature of the data set: Cytotoxicity against human MCF7 cells assessed as reduction in cell viability at 5 uM after 24 hrs by MTT assay relative to control. The following applies: mcf7, 24 h. The data set is classed as cell-based.

As to `CC[C@H](C)[C@@H]1NC(=O)C[C@H](NC(=O)[C@H](CCCNC(=N)N)NC(=O)CCNC(=O)[C@H](Cc2c[nH]c3ccccc23)NC(C)=O)C(=O)NCC(C(=O)N[C@@H](CCCNC(=N)N)C(=O)NC(CC(C)(C)C)C(=O)NC(CC(C)(C)C)C(=O)N[C@@H](CCC(N)=O)C(N)=O)NC(=O)C(CC(C)(C)C)NC1=O` (stereo partly specified), the Activity in the data set on MCF7 [1] is less than 20%; in the data set with MCF7 [2], “Dose-dependent effect”; with MCF-10A it was “Non-Toxic”; in the data set with MCF7 [7], less than 20%. For the same molecule, the IC50 (as a rule, the concentration that gives 50% inhibition) with MCF7 [2] (MCF7, 24 h) came to 12 µM. Also, the inhibition result in data set [3], in data set [4] and in data set [5] was “Active” each time. Besides, the result in the data set with T47D was Active. In addition, the viability at 20 µM with MCF7 [6] was 14%. Further, the result with MDA-MB-231 was inactive.
